Test results from article PMC5561660 (Organic & biomolecular chemistry, 2017).
Like-named read-outs stand apart in the source and are kept apart here.

Columns and labels:
σ1 receptor [1] = target: σ1 receptor (Cavia porcellus, UniProt Q60492); details: read-out: Ki σ1, mean ± SEM, cited from earlier work
σ1 receptor [2] = details: selectivity ratio, cited from earlier work
σ2 receptor [3] = target: T1, σ2 receptor (Rattus norvegicus, UniProt Q5U3Y7); details: read-out: Ki σ2, mean ± SEM, cited from earlier work
T1 sequence (Q5U3Y7 1-176): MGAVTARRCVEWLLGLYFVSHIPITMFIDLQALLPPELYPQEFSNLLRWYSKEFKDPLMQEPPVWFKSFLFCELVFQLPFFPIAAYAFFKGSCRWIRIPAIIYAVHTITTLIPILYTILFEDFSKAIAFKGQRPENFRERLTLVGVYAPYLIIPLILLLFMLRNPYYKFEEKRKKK

σ2 receptor [4] = details: selectivity ratio, cited from earlier work
human VAChT [5] = target: T2, human VAChT (Homo sapiens, UniProt Q16572); details: read-out: Ki VAChT, mean ± SEM, cited from earlier work
T2 sequence (Q16572 1-532): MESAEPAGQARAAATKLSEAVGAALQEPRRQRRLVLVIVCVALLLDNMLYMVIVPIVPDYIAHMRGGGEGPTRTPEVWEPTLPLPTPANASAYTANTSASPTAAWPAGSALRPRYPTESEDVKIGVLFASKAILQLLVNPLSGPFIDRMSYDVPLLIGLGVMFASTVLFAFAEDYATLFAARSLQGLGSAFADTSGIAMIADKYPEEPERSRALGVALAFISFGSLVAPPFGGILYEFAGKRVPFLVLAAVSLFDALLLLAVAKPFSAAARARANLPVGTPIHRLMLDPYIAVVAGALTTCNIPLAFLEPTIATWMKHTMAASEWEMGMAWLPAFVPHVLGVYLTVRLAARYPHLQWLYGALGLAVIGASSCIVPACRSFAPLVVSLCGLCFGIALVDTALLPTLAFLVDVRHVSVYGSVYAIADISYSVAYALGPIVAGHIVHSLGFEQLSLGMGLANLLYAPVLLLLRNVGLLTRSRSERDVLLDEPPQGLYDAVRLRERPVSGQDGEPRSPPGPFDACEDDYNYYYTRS

human VAChT [6] = target: T2, human VAChT; assay: VAChT competitive binding, displacement of
Procedure, shortened: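 Postnuclear supernatant (200 µg) from PC12A123.7 cells expressing human VAChT, incubated with (−)-[3H]vesamicol and test compound (0.1–10,000 nM, 10-fold steps) in 110 mM potassium tartrate, 20 mM HEPES pH 7.4, 1 mM DTT, 0.02% sodium azide, 22 °C, 24 h. Duplicate filtration on PEI-coated GF/F filters, buffer washes, scintillation counting. Ki from rectangular hyperbola fit of averaged data; ≥2 independent assays.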

σ1 receptor (Cavia porcellus, UniProt Q60492), sequence (Q60492 whole entry): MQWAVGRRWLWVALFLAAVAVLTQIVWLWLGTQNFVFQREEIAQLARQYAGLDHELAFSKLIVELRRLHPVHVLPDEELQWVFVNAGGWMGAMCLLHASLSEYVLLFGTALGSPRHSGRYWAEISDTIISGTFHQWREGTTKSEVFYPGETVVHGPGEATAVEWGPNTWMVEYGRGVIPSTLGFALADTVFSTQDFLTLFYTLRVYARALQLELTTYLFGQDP

Which Ki (σ1 receptor [1]; ref [20]) does the source give for O=C(c1ccc(OCCF)cc1)C1CCN(C2Cc3ccccc3CC2O)CC1 (racemic) [(±)-5, (4-(2-fluoroethoxy)phenyl)(1-(3-hydroxy-1,2,3,4-tetrahydronaphthalen-2-yl)piperidin-4-yl)methanone] here?
The Ki was 2120 ± 50 nM.

And the σ1/VAChT (σ1 receptor [2]; ref [20])?
The σ1/VAChT was 56.

What about the Ki (σ2 receptor [3]; ref [20]) of the same molecule?
Its Ki is 1860 ± 140 nM.

And the σ2/VAChT (σ2 receptor [4]; ref [20])?
The σ2/VAChT was 49.

And the Ki (human VAChT [5]; ref [20])?
Its Ki is 38 ± 3.8 nM.

With O=C(c1ccc(OCCF)nc1)C1CCN(C2Cc3ccccc3CC2O)CC1 (racemic) [(±)-6, (6-(2-fluoroethoxy)pyridin-3-yl)(1-(3-hydroxy-1,2,3,4-tetrahydronaphthalen-2-yl)piperidin-4-yl)methanone] as the molecule, how does the Ki (σ1 receptor [1]; ref [23]) read?
The Ki was 13.2 ± 0.2 nM.

What about the σ1/VAChT (σ1 receptor [2]; ref [23]) of the same molecule?
Its σ1/VAChT is 8.

What about the Ki (σ2 receptor [3]; ref [23]) of the same molecule?
Its Ki is 1890 ± 240 nM.

What about the σ2/VAChT (σ2 receptor [4]; ref [23]) of the same molecule?
The σ2/VAChT was 1086.

And the Ki (human VAChT [5]; ref [23])?
The Ki was 1.74 ± 0.32 nM.

With O=C(c1ccc(NCCF)cc1)C1CCN(C2Cc3ccccc3CC2O)CC1 (racemic) [(±)-7, (4-((2-Fluoroethyl)amino)phenyl)(1-(3-hydroxy-1,2,3,4-tetrahydronaphthalen-2-yl)piperidin-4-yl)methanone] as the molecule, how does the Ki (human VAChT [6]) read?
The Ki was 2.68 ± 0.23 nM.
